Experimental data: ChEMBL document CHEMBL1155128, “Kinetic studies and bioactivity of potential manzamine prodrugs” (J Nat Prod, 2008)
Values after ≈ are worked out from the molar mass of the structure shown. Active and inactive are the calls of the source. The calls are words filed in the database; no cut-off is given here.

What was measured:
Leishmania donovani = experiment: Antileishmanial activity against Leishmania donovani promastigotes after 72 hrs by almar blue assay; type: functional, organism-based
[1] = tested on: Mycobacterium intracellulare; experiment: Antimicrobial activity against Mycobacterium intracellular ATCC 23068; type: functional, organism-based
Method in brief: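 M. intracellulare ATCC 23068 tested by a modified Franzblau method. […] Fluorescence read at 544ex/590em before and after incubation.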

Candida albicans = experiment: Antimicrobial activity against Candida albicans ATCC 90028; type: functional, organism-based
Staphylococcus aureus = experiment: Antimicrobial activity against methicillin-resistant Staphylococcus aureus ATCC 43300; type: functional, organism-based
Plasmodium falciparum [2] = experiment: Antimalarial activity against chloroquine-sensitive Plasmodium falciparum D6 as LDH activity; type: functional, organism-based
Method in brief: (§1)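 Red cells infected with P. falciparum D6 or W2 (2% parasitemia, 2% hematocrit, RPMI 1640 with 10% human serum and 60 µg/mL amikacin) added to serially diluted samples. Gassed with 90% N2/5% O2/5% CO2 and held 37 °C for 72 h. Parasite LDH read with Malstat plus NBT/PES at 650 nm. IC50 from dose-response curves; artemisinin and chloroquine controls.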

Plasmodium falciparum [3] = experiment: Antimalarial activity against chloroquine-resistant Plasmodium falciparum W2 by LDH activity; type: functional, organism-based; method in brief: as §1
[4] = Cytotoxicity against african green monkey Vero cells after 48 hrs by neutral red assay; type: cell-based; conditions: chlorocebus sabaeus
Method in brief: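 Vero monkey kidney cells seeded at 25,000 cells/well and grown 24 h, then given samples at several concentrations for 48 h. Viable cells were counted by neutral red. IC50 was taken from dose-response curves, with doxorubicin as positive control.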

Cryptococcus neoformans = experiment: Antimicrobial activity against Cryptococcus neoformans ATCC 90113; type: functional, organism-based
Plasmodium berghei [5] = experiment: Antimalarial activity as reduced parasitaemia at day 14 in Plasmodium berghei NK65 infected mice (Mus musculus) at 30 mg/kg peroral dose once daily for 3 days post infection; design: scale not given: the % may be the effect or the level left; conditions: route oral
Plasmodium berghei [6] = experiment: Antimalarial activity as reduced parasitaemia at day 14 in Plasmodium berghei NK65 infected mice (Mus musculus) at 10 mg/kg peroral dose […]; type: functional; design: scale not given: the % may be the effect or the level left; conditions: route oral
Method in brief: (§2)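 Peters 4-day suppressive test. Male Swiss Webster mice (18-20 g), 5 per group, infected ip with 2 X10^7 P. berghei NK-65 parasitized red cells. Compounds in 0.1N HCl given orally about 2 h post-infection, once daily on days 0-2; vehicle and β-arteether control groups. Parasitemia followed on Giemsa-stained tail blood smears up to day 28.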

Plasmodium berghei [7] = experiment: Antimalarial activity as reduced parasitaemia day 7 in Plasmodium berghei NK65 infected mice (Mus musculus) at 10 mg/kg peroral dose […] […]; type: functional; design: scale not given: the % may be the effect or the level left; conditions: route oral; method in brief: as §2
Plasmodium berghei [8] = experiment: Antimalarial activity as reduced parasitaemia on day 10 in Plasmodium berghei NK65 infected mice (Mus musculus) at 10 mg/kg peroral dose […] post infection; type: functional; design: scale not given: the % may be the effect or the level left; conditions: route oral; method in brief: as §2
Plasmodium berghei [9] = experiment: Antimalarial activity as reduced parasitaemia at day 10 in Plasmodium berghei NK65 infected mice (Mus musculus) at 30 mg/kg peroral dose […] post infection; type: functional; design: scale not given: the % may be the effect or the level left; conditions: route oral; method in brief: as §2
Plasmodium berghei [10] = experiment: Antimalarial activity as reduced parasitaemia at day 7 in Plasmodium berghei NK65 infected mice (Mus musculus) at 30 mg/kg peroral dose […] post infection; type: functional; design: scale not given: the % may be the effect or the level left; conditions: route oral; method in brief: as §2
Vero = experiment: Cytotoxicity against african green monkey Vero cells at 4.76 ug/ml after 48 hrs by neutral red assay; type: functional, cell-based; conditions: Chlorocebus sabaeus
[11] = molecular target: Glycogen synthase kinase-3 beta (Homo sapiens, UniProt P49841); experiment: Inhibition of GSK3-beta
Glycogen synthase kinase-3 beta, sequence (P49841 whole entry): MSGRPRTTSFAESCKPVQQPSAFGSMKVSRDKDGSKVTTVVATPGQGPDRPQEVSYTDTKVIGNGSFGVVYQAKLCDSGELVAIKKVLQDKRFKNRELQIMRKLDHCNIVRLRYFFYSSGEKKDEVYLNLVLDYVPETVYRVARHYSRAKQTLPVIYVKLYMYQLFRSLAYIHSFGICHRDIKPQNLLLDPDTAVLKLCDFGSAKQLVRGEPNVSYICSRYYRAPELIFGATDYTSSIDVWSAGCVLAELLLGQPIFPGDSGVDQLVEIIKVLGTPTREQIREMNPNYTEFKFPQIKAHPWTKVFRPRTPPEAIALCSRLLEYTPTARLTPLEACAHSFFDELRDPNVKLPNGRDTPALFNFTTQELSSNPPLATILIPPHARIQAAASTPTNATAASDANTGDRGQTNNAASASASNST

[12] = molecular target: Glycogen synthase kinase-3 alpha (Homo sapiens, UniProt P49840); experiment: Inhibition of GSK3alpha
Glycogen synthase kinase-3 alpha, sequence (P49840 whole entry): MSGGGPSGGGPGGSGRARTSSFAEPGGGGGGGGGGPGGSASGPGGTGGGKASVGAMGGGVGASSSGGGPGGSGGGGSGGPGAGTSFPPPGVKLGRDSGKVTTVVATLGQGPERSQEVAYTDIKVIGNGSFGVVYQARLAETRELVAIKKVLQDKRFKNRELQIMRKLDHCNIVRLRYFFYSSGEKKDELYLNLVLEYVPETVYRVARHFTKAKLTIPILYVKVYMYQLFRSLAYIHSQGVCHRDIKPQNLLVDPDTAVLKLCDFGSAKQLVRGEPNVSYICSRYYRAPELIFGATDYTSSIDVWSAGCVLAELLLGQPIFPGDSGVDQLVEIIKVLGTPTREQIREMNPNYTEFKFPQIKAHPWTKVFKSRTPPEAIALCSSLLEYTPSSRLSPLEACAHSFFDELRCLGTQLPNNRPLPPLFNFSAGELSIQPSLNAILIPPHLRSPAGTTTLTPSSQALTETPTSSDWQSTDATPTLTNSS

SMILES | IC50 (Leishmania donovani) [µg/mL] | IC90 (Leishmania donovani) [µg/mL] | IC50 [1] [µg/mL] | MBC [1] [µg/mL] | MIC [1] [µg/mL] | IC50 (Candida albicans) [µg/mL] | MIC (Candida albicans) [µg/mL] | IC50 (Staphylococcus aureus) [µg/mL] | MFC (Staphylococcus aureus) [µg/mL] | MIC (Staphylococcus aureus) [µg/mL] | IC50 (Plasmodium falciparum [2]) [µg/mL] | IC50 (Plasmodium falciparum [3]) [µg/mL] | CC50 at 48 h ([4]; read-out: TC50) [µg/mL] | IC50 (Cryptococcus neoformans) [µg/mL] | Activity (Plasmodium berghei [6]) [%] | Activity (Plasmodium berghei [7]) [%] | Activity (Plasmodium berghei [8]) [%] | MIC (Cryptococcus neoformans) [µg/mL] | other results
COc1cccc2c1[nH]c1c(C3=C[C@@]4(O)CC/C=C\CCCCN5CC[C@@H]3[C@]3(C[C@@H]6/C=C\CCCCN6[C@H]34)C5)nccc12 [8-METHOXYMANZAMINE A] | 5 (≈ 8.64 µM) | 24 (≈ 41.5 µM) | 0.15 (≈ 0.259 µM) | 20 (≈ 34.6 µM) | 0.63 (≈ 1.09 µM) | 3 (≈ 5.18 µM) | 10 (≈ 17.3 µM) | 0.55 (≈ 0.95 µM) | > 20 | > 20 | 0.037 (≈ 0.0639 µM) | 0.047 (≈ 0.0812 µM) | 980 (≈ 1690 µM) | 2 (≈ 3.46 µM) | – | – | – | – | MFC (Candida albicans): > 20 µg/mL
C[C@@H]1CC[C@H]2[C@@H](C)C(=O)O[C@@H]3O[C@@]4(C)CC[C@@H]1[C@]32OO4 [ARTEMISININ] | – | – | – | – | – | – | – | – | – | – | 0.0043 (≈ 0.0152 µM) | 0.0044 (≈ 0.0156 µM) | – | – | – | – | – | – | –
O=C(O)c1cn(C2CC2)c2cc(N3CCNCC3)c(F)cc2c1=O [CIPROFLOXACIN] | – | – | – | > 20 | 0.5 (≈ 1.51 µM) | – | – | – | 1 (≈ 3.02 µM) | 0.25 (≈ 0.754 µM) | – | – | – | – | – | – | – | – | –
CC(=O)Oc1cccc2c1[nH]c1c(C3=C[C@@]4(O)CC/C=C\CCCCN5CC[C@@H]3[C@]3(C[C@@H]6/C=C\CCCCN6[C@H]34)C5)nccc12 [8-ACETOXYMANZAMINE A] | 3.4 (≈ 5.6 µM) | 7 (≈ 11.5 µM) | 0.1 (≈ 0.165 µM) | > 20 | 0.16 (≈ 0.264 µM) | 1.5 (≈ 2.47 µM) | 2.5 (≈ 4.12 µM) | 0.5 (≈ 0.824 µM) | 20 (≈ 33 µM) | – | 0.0096 (≈ 0.0158 µM) | 0.03 (≈ 0.0494 µM) | 370 (≈ 610 µM) | 1.5 (≈ 2.47 µM) | 8 | 61 | 51 | 2.5 (≈ 4.12 µM) | Activity (Plasmodium berghei [5]): 48%; MFC (Candida albicans): 5 µg/mL (≈ 8.24 µM); Activity (Plasmodium berghei [9]): 84%; Activity (Plasmodium berghei [10]): 93%; MFC (Cryptococcus neoformans): 5 µg/mL (≈ 8.24 µM)
Oc1cccc2c1[nH]c1c(C3=C[C@@]4(O)CC/C=C\CCCCN5CC[C@@H]3[C@]3(C[C@@H]6/C=C\CCCCN6[C@H]34)C5)nccc12 | – | 11 (≈ 19.5 µM) | 0.25 (≈ 0.443 µM) | – | 0.31 (≈ 0.549 µM) | 10 (≈ 17.7 µM) | 5 (≈ 8.85 µM) | 6.5 (≈ 11.5 µM) | – | – | – | – | – | – | 32 | 57 | 35 | – | Activity (Plasmodium berghei [5]): 67%; Activity (Plasmodium berghei [9]): 83%; Activity (Plasmodium berghei [10]): 100%; CC50 at 48 h [4]: 1.1 µg/mL (≈ 1.95 µM)
CC(=O)Oc1cccc2c1[nH]c1c(C3=C[C@@]4(OC(C)=O)CC/C=C\CCCCN5CC[C@@H]3[C@]3(C[C@@H]6/C=C\CCCCN6[C@H]34)C5)nccc12 [8,12-DIACETOXYMANZAMINE A] | 16 (≈ 24.7 µM) | 35 (≈ 53.9 µM) | 4.5 (≈ 6.94 µM) | – | – | > 20 | – | 2 (≈ 3.08 µM) | – | 5 (≈ 7.71 µM) | 1.3 (≈ 2 µM) | 1.2 (≈ 1.85 µM) | – | > 20 | – | – | – | 10 (≈ 15.4 µM) | Activity (Vero): inactive
O[C@]12C=C(c3nccc4c3[nH]c3ccccc34)[C@@H]3CCN(CCCC/C=C\CC1)C[C@@]31C[C@@H]3/C=C\CCCCN3[C@H]12 [MANZAMINE A] | – | 1.8 (≈ 3.28 µM) | – | – | 0.63 (≈ 1.15 µM) | – | – | – | – | – | – | 0.005 (≈ 0.00911 µM) | 680 (≈ 1240 µM) | – | 90 | 100 | 100 | 10 (≈ 18.2 µM) | IC50 [11]: 10 µM; IC50 [12]: 25 µM
C[C@@H]1[C@H](O)[C@@H](C)/C=C/C=C/C=C/C=C/C=C/C=C/C=C/[C@H](O[C@@H]2O[C@H](C)[C@@H](O)[C@H](N)[C@@H]2O)C[C@@H]2O[C@](O)(C[C@@H](O)C[C@@H](O)[C@H](O)CC[C@@H](O)C[C@@H](O)CC(=O)O[C@H]1C)C[C@H](O)[C@H]2C(=O)O [AMPHOTERICIN B] | 0.4 (≈ 0.433 µM) | 0.36 (≈ 0.39 µM) | – | – | – | 0.1 (≈ 0.108 µM) | 0.63 (≈ 0.682 µM) | – | – | – | – | – | – | 1 (≈ 1.08 µM) | – | – | – | 2.5 (≈ 2.71 µM) | MFC (Cryptococcus neoformans): 2.5 µg/mL (≈ 2.71 µM)
N=C(N)c1ccc(OCCCCCOc2ccc(C(=N)N)cc2)cc1 [PENTAMIDINE] | 0.9 (≈ 2.64 µM) | 1.8 (≈ 5.29 µM) | – | – | – | – | – | – | – | – | – | – | – | – | – | – | – | – | –
